From ChEMBL document CHEMBL3407418, “Fragment-based drug discovery of 2-thiazolidinones as BRD4 inhibitors: 2. Structure-based optimization” (J Med Chem, 2015) come the findings set out here.

Usually IC50 stands for the concentration that inhibits the measured activity by half. Higher therefore signals lower potency. The term ΔTm denotes the change in melting temperature against a reference sample. One may read the inhibition as the drop in the measured response relative to a control, in per cent.

For data set [1], the target named is T1, Bromodomain-containing protein 4 (Homo sapiens, UniProt O60885). Nature of the data set: Inhibition of BRD4(1) (unknown origin) incubated for 4 hrs by (+)-JQ1 fluorescent ligand based fluorescence anisotrophy.
For data set [2], the target named is SWI/SNF-related matrix-associated actin-dependent regulator of chromatin subfamily A member 4 (Homo sapiens) (UniProt P51532). Nature of the data set: Binding affinity to BRG1 (unknown origin) assessed as increase in protein melting temperature at 50 umol by real-time PCR system based thermal shift assay. In a few lines: (§1)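 Bromodomain proteins in 10 mmol HEPES pH 7.5, 500 mmol NaCl at 75 μg/mL final; compound at 50 µmol final; SYPRO Orange probe at 1:1000. Four replicates per protein mixture. Melt curve read on a real-time PCR instrument, heating 25 °C to 99 °C at 1 °C/min under continuous fluorescence reading; binding taken as the rise in protein melting temperature.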
Sequence of SWI/SNF-related matrix-associated actin-dependent regulator of chromatin subfamily A member 4 (Homo sapiens) (P51532 whole entry): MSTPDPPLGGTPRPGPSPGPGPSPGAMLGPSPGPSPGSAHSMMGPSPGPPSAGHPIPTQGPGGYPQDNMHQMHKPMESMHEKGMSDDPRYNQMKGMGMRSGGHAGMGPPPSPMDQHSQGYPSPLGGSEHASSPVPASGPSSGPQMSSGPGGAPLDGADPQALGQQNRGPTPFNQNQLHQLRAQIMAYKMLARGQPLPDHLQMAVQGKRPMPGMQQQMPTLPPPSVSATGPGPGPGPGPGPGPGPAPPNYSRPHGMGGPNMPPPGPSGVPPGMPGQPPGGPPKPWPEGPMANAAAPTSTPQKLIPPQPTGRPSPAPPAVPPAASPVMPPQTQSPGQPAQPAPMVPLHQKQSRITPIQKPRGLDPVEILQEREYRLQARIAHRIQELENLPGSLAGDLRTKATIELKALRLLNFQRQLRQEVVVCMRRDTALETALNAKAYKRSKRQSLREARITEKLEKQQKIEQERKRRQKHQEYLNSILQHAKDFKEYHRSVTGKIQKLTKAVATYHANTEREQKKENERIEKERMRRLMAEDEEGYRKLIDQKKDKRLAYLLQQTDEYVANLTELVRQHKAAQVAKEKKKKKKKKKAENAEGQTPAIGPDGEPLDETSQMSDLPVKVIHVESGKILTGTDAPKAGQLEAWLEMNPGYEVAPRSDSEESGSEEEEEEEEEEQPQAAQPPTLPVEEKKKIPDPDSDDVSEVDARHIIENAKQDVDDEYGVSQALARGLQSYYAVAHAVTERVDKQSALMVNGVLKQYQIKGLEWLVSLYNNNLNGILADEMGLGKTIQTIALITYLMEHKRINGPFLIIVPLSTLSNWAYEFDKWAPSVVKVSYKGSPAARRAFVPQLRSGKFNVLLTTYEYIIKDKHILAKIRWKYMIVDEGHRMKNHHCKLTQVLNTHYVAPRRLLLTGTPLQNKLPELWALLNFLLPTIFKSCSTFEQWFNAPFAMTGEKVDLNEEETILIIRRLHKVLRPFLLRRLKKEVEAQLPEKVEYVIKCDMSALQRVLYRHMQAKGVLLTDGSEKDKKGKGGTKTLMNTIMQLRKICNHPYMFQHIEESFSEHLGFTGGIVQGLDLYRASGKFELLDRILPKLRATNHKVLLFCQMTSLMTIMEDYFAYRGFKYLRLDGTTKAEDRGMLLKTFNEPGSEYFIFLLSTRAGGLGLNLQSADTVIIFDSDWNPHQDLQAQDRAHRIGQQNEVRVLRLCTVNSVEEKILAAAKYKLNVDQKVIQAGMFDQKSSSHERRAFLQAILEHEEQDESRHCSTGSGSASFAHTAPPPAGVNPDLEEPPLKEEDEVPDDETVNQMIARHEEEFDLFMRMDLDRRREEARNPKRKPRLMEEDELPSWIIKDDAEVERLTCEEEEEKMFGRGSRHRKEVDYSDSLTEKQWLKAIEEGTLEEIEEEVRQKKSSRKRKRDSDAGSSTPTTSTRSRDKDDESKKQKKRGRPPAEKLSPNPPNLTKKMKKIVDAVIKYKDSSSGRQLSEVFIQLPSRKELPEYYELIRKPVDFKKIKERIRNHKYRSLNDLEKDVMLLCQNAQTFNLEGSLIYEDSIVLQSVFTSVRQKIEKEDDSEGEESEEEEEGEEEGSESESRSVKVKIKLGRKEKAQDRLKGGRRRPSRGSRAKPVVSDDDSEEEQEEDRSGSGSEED

The target of data set [3] is Bromodomain-containing protein 2 (Homo sapiens) (UniProt P25440). Nature of the data set: Binding affinity to BRD2(1) (unknown origin) assessed as increase in protein melting temperature at 50 umol by real-time PCR system based thermal shift assay. In a few lines: as §1
Sequence of Bromodomain-containing protein 2 (Homo sapiens) (P25440 whole entry, looked up): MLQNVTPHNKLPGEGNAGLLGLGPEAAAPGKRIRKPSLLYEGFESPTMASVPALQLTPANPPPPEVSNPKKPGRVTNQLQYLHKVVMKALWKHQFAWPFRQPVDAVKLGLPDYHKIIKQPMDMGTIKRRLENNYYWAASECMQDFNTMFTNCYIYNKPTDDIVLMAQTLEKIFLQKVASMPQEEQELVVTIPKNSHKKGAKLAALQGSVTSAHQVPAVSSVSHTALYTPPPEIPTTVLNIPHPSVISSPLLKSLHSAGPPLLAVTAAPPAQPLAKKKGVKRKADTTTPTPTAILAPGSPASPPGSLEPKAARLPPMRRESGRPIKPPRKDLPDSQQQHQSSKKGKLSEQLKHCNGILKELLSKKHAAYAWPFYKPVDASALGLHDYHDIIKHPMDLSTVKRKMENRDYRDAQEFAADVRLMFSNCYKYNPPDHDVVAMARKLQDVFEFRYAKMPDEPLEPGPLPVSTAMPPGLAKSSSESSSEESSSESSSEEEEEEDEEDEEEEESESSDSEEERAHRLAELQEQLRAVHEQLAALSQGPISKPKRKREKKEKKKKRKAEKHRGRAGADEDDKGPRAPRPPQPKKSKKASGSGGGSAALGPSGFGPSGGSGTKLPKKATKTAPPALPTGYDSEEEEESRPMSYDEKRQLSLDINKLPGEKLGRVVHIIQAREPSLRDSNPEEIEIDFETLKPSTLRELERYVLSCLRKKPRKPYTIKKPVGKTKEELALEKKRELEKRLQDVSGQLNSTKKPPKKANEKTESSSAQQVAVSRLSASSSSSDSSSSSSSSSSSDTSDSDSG
For data set [4], the target named is T2, CYP3A4 (Homo sapiens, UniProt P08684). Nature of the data set: Inhibition of CYP3A4 in human liver microsomes at 10 uM using midazolam substrate preincubated for 5 mins before NADPH addition and measured after 20 mins post NADPH addition. The conditions noted are these: probe midazolam. The class given is ADME. In a few lines: (§2)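 Human liver microsomes 0.2 mg/mL, 1 mmol NADPH, 100 mmol phosphate pH 7.4, probe cocktail (10 μM midazolam, 100 μM testosterone, 10 μM dextromethorphan, 20 μM diclofenac, 100 μM phenacetin, 100 μM mephenytoin), test compound 10 μM or PBS; organic solvent <1%. 5 min preincubation at 37 °C, NADPH-generating system start, 20 min reaction; inhibition from metabolite formation relative to PBS.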
T2 sequence (P08684 whole entry): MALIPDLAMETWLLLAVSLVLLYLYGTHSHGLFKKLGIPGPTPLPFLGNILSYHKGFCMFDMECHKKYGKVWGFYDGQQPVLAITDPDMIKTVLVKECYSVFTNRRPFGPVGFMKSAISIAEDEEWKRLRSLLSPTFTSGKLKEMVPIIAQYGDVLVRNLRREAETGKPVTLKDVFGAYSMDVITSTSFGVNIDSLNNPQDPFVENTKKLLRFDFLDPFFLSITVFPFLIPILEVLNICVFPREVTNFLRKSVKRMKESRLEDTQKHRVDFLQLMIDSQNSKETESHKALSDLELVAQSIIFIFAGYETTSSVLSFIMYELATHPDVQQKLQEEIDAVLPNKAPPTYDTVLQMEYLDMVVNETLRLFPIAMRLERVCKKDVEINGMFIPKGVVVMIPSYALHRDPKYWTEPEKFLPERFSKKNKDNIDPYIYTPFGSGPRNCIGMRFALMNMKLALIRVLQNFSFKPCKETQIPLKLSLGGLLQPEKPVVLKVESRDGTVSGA

The target of the next data set is T3, CYP1A2 (Homo sapiens, UniProt P05177).
T3 sequence (P05177 whole entry): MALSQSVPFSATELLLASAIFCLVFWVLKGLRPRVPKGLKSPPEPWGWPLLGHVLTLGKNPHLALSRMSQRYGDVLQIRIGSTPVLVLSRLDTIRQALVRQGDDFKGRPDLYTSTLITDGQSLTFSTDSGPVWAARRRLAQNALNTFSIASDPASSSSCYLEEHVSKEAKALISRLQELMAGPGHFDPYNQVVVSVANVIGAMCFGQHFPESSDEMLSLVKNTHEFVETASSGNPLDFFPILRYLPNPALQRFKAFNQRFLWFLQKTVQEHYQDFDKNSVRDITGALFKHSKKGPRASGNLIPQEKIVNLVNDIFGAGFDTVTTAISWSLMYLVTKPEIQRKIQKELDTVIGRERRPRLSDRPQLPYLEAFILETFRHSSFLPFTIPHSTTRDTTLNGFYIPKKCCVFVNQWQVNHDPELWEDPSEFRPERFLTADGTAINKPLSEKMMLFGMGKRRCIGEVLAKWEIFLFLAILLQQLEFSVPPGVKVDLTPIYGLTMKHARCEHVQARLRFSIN
Nature of the data set: Inhibition of CYP1A2 in human liver microsomes at 10 uM using phenacetin substrate preincubated for 5 mins before NADPH addition and measured after 20 mins post NADPH addition. The class given is ADME. The conditions noted are these: probe phenacetin. In a few lines:
as §2
On the technique in general: Liver microsomes are a subcellular fraction often used to study metabolism.

Data set [5] addresses T4, ATPase family AAA domain-containing protein 2 (Homo sapiens) (UniProt Q6PL18).
T4 sequence (whole entry): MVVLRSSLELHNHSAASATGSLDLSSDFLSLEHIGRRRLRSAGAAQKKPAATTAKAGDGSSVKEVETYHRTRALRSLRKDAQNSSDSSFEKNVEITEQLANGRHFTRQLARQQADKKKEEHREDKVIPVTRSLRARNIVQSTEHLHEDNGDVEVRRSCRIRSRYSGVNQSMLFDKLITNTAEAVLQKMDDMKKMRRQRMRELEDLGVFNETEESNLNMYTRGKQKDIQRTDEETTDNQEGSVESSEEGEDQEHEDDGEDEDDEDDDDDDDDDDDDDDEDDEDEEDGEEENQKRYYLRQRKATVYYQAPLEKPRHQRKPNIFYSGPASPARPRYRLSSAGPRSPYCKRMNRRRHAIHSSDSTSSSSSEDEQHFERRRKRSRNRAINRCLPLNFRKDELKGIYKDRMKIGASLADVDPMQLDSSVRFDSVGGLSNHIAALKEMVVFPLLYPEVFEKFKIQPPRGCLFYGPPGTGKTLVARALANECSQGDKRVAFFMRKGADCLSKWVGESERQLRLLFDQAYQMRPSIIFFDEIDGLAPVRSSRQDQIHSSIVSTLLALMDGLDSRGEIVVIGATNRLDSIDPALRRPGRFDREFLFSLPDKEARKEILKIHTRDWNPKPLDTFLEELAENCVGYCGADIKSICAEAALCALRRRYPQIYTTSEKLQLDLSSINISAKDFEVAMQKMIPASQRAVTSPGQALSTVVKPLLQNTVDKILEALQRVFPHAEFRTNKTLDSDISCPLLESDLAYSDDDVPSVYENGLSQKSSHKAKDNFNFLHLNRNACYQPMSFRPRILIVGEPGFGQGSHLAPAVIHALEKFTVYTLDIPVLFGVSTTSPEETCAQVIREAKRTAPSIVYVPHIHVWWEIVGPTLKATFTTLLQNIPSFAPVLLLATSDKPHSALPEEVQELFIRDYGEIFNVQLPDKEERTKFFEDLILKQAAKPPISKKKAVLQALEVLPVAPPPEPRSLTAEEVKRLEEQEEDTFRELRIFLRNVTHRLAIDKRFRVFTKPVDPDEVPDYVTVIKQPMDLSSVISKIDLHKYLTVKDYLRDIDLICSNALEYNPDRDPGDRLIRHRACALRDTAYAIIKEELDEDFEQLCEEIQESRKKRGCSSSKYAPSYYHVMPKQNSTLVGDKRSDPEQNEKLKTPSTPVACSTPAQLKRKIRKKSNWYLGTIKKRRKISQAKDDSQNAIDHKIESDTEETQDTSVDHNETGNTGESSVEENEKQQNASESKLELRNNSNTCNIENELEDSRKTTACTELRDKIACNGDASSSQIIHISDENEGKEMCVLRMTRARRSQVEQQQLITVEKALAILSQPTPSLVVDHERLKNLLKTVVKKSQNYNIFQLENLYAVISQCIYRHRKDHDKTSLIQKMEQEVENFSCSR
The data set is described as follows: Binding affinity to ATAD2 (unknown origin) assessed as increase in protein melting temperature at 50 umol by real-time PCR system based thermal shift assay. In a few lines:
as §1

For data set [6], the target named is T1, Bromodomain-containing protein 4.
The target of data set [7] is T2, CYP3A4. The data set is described as follows: Inhibition of CYP3A4 in human liver microsomes at 10 uM preincubated for 5 mins before NADPH addition and measured after 20 mins post NADPH addition. The format is ADME.
The nature of data set [8]: Growth inhibition of human MM1S cells after 72 hrs by CellTiter-Glo luminescent cell viability assay. The conditions noted are these: MM1.S. A general note: Cellular ATP, detected with luciferase, serves as a proxy for viable cell number.

With `Cc1c(N)cc(-c2csc(=O)[nH]2)cc1S(=O)(=O)NC1CCCC1`, the IC50 in data set [1] stood at 140 nM; in data set [8] it was 570 nM. For the same compound, the ΔTm in [2] amounted to 0.57 °C; in [3] it was 5.04 °C; in data set [5], 2.7 °C; in [6], 7.25 °C. Moreover, the results for the inhibition at 20 min, 10 µM on CYP3A4 [4], on CYP1A2 and at CYP3A4 [7] were 42%, 17% and 46%, respectively.
Turning to `Cc1c(Br)cc(-c2csc(=O)[nH]2)cc1S(=O)(=O)NC1CCCC1`, the IC50 in data set [1] was 60 nM; in data set [8] it was 999 nM. Further, the ΔTm was 0.94 °C in [2], 5.92 °C in data set [3], 3.42 °C in data set [5] and 9.22 °C in data set [6]. In addition, the inhibition at 20 min, 10 µM against CYP3A4 [4] was 42%; against CYP1A2, 47%; at CYP3A4 [7] it was 53%.
Consider `COc1ccc(-c2csc(=O)[nH]2)cc1S(=O)(=O)NC1CCCC1`, for which the values for the IC50 in data set [1] and in data set [8] were 760 nM and 2420 nM, respectively. Besides, the ΔTm in [2] was 0.41 °C; in data set [3], 2.82 °C; in data set [5], 1.36 °C; in [6] it was 5.19 °C. Besides, the inhibition at 20 min, 10 µM was found to be 20% against CYP3A4 [4], 3% against CYP1A2 and 30% at CYP3A4 [7].
In the case of `Nc1ccc(-c2csc(=O)[nH]2)cc1S(=O)(=O)NC1CCCC1`, the IC50 in data set [1] is 120 nM; in data set [8], 793 nM. In addition, the ΔTm in [2] is 0.39 °C; in data set [3], 4.06 °C; in data set [5], 3.28 °C; in [6] it was 7.76 °C. Further, the figures for the inhibition at 20 min, 10 µM against CYP3A4 [4], at CYP1A2 and against CYP3A4 [7] were 70%, 22% and 82%, respectively.
As for `O=C(Nc1cc(-c2csc(=O)[nH]2)cc(S(=O)(=O)NC2CCCC2)c1)C1CC1`, the IC50 was found to be 60 nM in data set [1] and 1060 nM in data set [8]. In addition, the ΔTm in [2] is 1.03 °C; in data set [3], 5.63 °C; in [5], 3.55 °C; in [6], 8.48 °C. Also, the inhibition at 20 min, 10 µM at CYP3A4 [4] came to 14%; against CYP1A2, 29%; at CYP3A4 [7] it was 21%.
`Cc1ccc(-c2csc(=O)[nH]2)cc1S(=O)(=O)NC1CCCC1`: the values for the IC50 in data set [1] and in [8] were 220 nM and 1900 nM, respectively. The ΔTm was 0.69 °C in data set [2], 3.47 °C in data set [3], 1.44 °C in data set [5] and 6.3 °C in data set [6]. The inhibition at 20 min, 10 µM against CYP3A4 [4] was determined as 62%; against CYP1A2, 52%; against CYP3A4 [7] it was 68%.
